Source: ChEMBL document CHEMBL4308833, “A Thieno[2,3- d]pyrimidine Scaffold Is a Novel Negative Allosteric Modulator of the Dopamine D2 Receptor” (J Med Chem, 2018)
The source made the active and inactive calls. No cut-off for these calls is given here.

What was measured:
[1] = target: D(2) dopamine receptor (Homo sapiens) (UniProt P14416); assay: Displacement of [3H]Raclopride from recombinant human D2L receptor expressed in Flp-In CHO cell membranes after 2 to 3 hrs by microbeta counting method
In short: (§1)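 hD2LR FlpIn CHO membrane homogenate (15 µg protein) was co-incubated with 0.5 nM [3H]raclopride and test compound at 10^-3 to 10^-7 M (half-log dilutions from DMSO stock, in duplicate). Incubation was 2-3 h at 25 °C in HEPES buffer, pH 7.4. Nonspecific binding was defined with 10 µM haloperidol. Filtration was followed by scintillation counting. KB and cooperativity α were obtained from an allosteric ternary complex model.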

[2] = target: D(2) dopamine receptor (Homo sapiens) (UniProt P14416); assay: Negative allosteric modulation of recombinant human D2L receptor expressed in Flp-In CHO cells assessed as inhibition of dopamine-induced reduction in forskolin stimulated cAMP accumulation by measuring co-operativity factor up to 100 uM preincubated for 30 mins followed by forskolin stimulation and measured after 30 mins by BRET assay; format: functional, cell-based
[3] = target: D(2) dopamine receptor (Homo sapiens) (UniProt P14416); assay: (§2) Negative allosteric modulation of recombinant human D2L receptor expressed in Flp-In CHO cells assessed as inhibition of dopamine-induced reduction in forskolin stimulated cAMP accumulation preincubated for 30 mins followed by forskolin stimulation and measured after 30 mins by BRET assay; format: functional, cell-based
[4] = target: D(2) dopamine receptor (Homo sapiens) (UniProt P14416); assay: as §2, with “accumulation by measuring co-operativity factor” for “accumulation”; format: functional, cell-based
[5] = target: D(2) dopamine receptor (Homo sapiens) (UniProt P14416); assay: as §2, with “accumulation by measuring modulation of dopamine efficacy” for “accumulation”; format: functional, cell-based
[6] = target: D(2) dopamine receptor (Homo sapiens) (UniProt P14416); assay: Displacement of [3H]Raclopride from recombinant human D2L receptor expressed in Flp-In CHO cell membranes assessed as co-operativity factor after 2 to 3 hrs by microbeta counting method; in short: as §1
[7] = target: D(3) dopamine receptor (Homo sapiens) (UniProt P35462); assay: Displacement of [3H]Raclopride from recombinant D3 receptor (unknown origin) expressed in Flp-In CHO cell membranes after 2 to 3 hrs by microbeta counting method
In short: (§3)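 In FlpIn CHO membranes expressing hD3R, compound was tested for displacement of [3H]raclopride in equilibrium binding. Competition curves were fitted with an allosteric ternary complex model to give KB and the net cooperativity factor with [3H]raclopride. Data are at least three independent experiments in duplicate.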

Homo sapiens = species: Homo sapiens; assay: Selectivity ratio of Kb for recombinant D3 receptor (unknown origin) expressed in Flp-In CHO cell membranes to Kb for recombinant human D2L receptor expressed in Flp-In CHO cell membranes; format: cell-based
[8] = target: D(3) dopamine receptor (Homo sapiens) (UniProt P35462); assay: Displacement of [3H]Raclopride from recombinant D3 receptor (unknown origin) expressed in Flp-In CHO cell membranes assessed as co-operativity factor after 2 to 3 hrs by microbeta counting method; in short: as §3
[9] = target: D(2) dopamine receptor (Homo sapiens) (UniProt P14416); assay: Allosteric modulation of recombinant human D2L receptor expressed in Flp-In CHO cell membranes assessed as dissociation of [3H]Raclopride at 100 uM in presence of haloperidol after 2 to 3 hrs by microbeta counting method (reference value: 0.02 +/- 0.004 /min); format: cell-based
In short: (§4)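 Membranes from FlpIn CHO cells stably expressing hD2LR were incubated with 0.5 nM [3H]raclopride for 60 min in HEPES/NaCl/MgCl2/EGTA/EDTA buffer, pH 7.4, at 25 °C. Dissociation was then started by adding 10 µM haloperidol, with or without modulator. Bound radioactivity was collected by filtration and scintillation counting. Curves were fitted for koff, and t1/2 = 0.6931/koff.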

[10] = target: D(2) dopamine receptor (Homo sapiens) (UniProt P14416); assay: Allosteric modulation of recombinant human D2L receptor expressed in Flp-In CHO cell membranes assessed as dissociation half life for [3H]Raclopride at 100 uM in presence of haloperidol after 2 to 3 hrs by microbeta counting method (reference value: 34.2 min); format: cell-based; in short: as §4

D(3) dopamine receptor (Homo sapiens), sequence (P35462 whole entry): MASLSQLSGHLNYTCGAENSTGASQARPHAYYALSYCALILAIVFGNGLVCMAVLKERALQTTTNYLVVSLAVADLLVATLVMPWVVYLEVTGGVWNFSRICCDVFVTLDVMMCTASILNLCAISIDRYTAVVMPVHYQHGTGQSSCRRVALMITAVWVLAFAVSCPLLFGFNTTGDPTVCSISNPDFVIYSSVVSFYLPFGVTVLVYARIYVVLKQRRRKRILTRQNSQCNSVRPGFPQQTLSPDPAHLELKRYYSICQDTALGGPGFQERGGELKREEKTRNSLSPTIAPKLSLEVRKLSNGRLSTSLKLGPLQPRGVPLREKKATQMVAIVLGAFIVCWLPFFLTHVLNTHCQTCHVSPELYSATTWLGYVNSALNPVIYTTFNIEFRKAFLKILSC
D(2) dopamine receptor (Homo sapiens), sequence (P14416 whole entry): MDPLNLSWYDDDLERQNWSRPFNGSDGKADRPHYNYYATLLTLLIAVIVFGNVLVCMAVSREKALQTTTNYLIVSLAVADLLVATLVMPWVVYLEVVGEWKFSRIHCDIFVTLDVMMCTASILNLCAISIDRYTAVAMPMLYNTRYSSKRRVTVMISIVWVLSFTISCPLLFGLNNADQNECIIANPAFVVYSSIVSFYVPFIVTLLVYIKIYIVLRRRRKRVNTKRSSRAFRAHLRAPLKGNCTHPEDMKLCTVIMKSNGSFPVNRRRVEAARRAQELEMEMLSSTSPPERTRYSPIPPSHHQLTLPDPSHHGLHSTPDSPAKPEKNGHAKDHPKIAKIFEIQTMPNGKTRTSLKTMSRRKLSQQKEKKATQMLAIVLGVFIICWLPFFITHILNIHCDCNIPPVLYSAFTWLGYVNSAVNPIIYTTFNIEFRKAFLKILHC

SMILES | Kb [1] [µM] | pKb [1] | inhibition [2] | Kb [3] [µM] | pKb [3] | Activity [4] | log(activity) [4] | log(activity) [5] | Activity [5] | Activity [6] | log(activity) [6] | Kb [7] [µM] | pKb [7] | Selectivity ratio (Homo sapiens) | Activity [8] | log(activity) [8] | K [9] [min⁻¹] | T1/2 [10] [min]
FC(F)(F)c1cccc(Nc2nc(CN3CCOCC3)nc3sc(Cc4ccccc4)cc23)c1 | 50 | 4.3 | inactive |  |  |  |  |  |  |  |  |  |  |  |  |  |  | 
FC(F)(F)c1cccc(Nc2nc(CN3CCOCC3)nc3sc(C4CCCCC4)cc23)c1 | 45.8 | 4.34 |  | 5.37 | 5.27 | 0.13 | -0.9 | 0 |  |  |  |  |  |  |  |  |  | 
COc1cccc(Nc2nc(CN3CCOCC3)nc3sc4c(c23)CCCC4)c1 | 48 | 4.32 |  | 8.02 | 5.1 | 0.19 | -0.73 | -0.53 | 0.29 |  |  |  |  |  |  |  |  | 
Fc1cccc(Nc2nc(CN3CCOCC3)nc3sc4c(c23)CCCC4)c1 |  |  |  | 8.39 | 5.08 |  | 0 | -0.4 | 0.4 |  |  |  |  |  |  |  |  | 
FC(F)(F)c1cccc(Nc2nc(CN3CCCCC3)nc3sc4c(c23)CCCC4)c1 | 39 | 4.41 |  | 6.98 | 5.16 | 0.34 | -0.46 | -0.22 | 0.6 |  |  |  |  |  |  |  |  | 
FC(F)(F)c1cccc(Nc2nc(CN3CCOCC3)nc3sc(-c4ccccc4)cc23)c1 | 45 | 4.35 | inactive |  |  |  |  |  |  |  |  |  |  |  |  |  |  | 
CNc1nc(CN2CCOCC2)nc2sc3c(c12)CCCC3 | 53 | 4.28 | inactive |  |  |  |  |  |  |  |  |  |  |  |  |  |  | 
CCN(CC)c1ncnc2sccc12 | 23 | 4.65 |  | 4.6 | 5.31 |  | 0 | -0.89 | 0.13 | 0.1 | -1.01 |  |  |  |  |  |  | 
FC(F)(F)c1cccc(Nc2ncnc3sccc23)c1 | 63 | 4.2 |  | 0.8 | 6.13 | 0.37 | -0.43 | 0 |  |  |  |  |  |  |  |  |  | 
FC(F)(F)c1cccc(Nc2nc(CN3CCOCC3)nc3sc4c(c23)CCCCCC4)c1 |  | 3.98 | inactive |  |  |  |  |  |  |  |  |  |  |  |  |  |  | 
CCN(CC)c1nc(CCCCN2CCOCC2)nc2sc3c(c12)CCCC3 | 16 | 4.79 |  | 1.77 | 5.8 |  |  | 1.07 |  |  |  | 10 | 4.99 | 1.6 |  |  |  | 
CCN(CC)c1nc(CN2CCOCC2)nc2sccc12 | 1.3 | 5.89 |  | 3.13 | 5.5 | 0.08 | -1.1 | -0.62 | 0.24 |  |  | 11 | 4.95 | 0.1 |  |  |  | 
O=c1[nH]cnc2sc3c(c12)CCCC3 |  |  | inactive |  |  |  |  |  |  |  |  |  |  |  |  |  |  | 
FC(F)(F)c1cccc(Nc2ncnc3sc4c(c23)CCCC4)c1 | 31 | 4.51 |  | 25.4 | 4.6 |  | 0 | -1.02 | 0.1 | 0.39 | -0.41 | 0.2 | 6.65 | 140 | 0.06 | -0.39 |  | 
FC(F)(F)c1cccc(Nc2nc(CCN3CCOCC3)nc3sc4c(c23)CCCC4)c1 | 70 | 4.16 |  | 0.981 | 6.01 | 0.23 | -0.63 | 0 |  |  |  |  |  |  |  |  |  | 
Oc1cccc(Nc2nc(CN3CCOCC3)nc3sc4c(c23)CCCC4)c1 | 35 | 4.45 |  | 2.81 | 5.55 | 0.06 | -1.22 | -3 |  |  |  |  |  |  |  |  |  | 
FC(F)(F)c1cccc(Nc2nc(CN3CCOCC3)nc3scc(-c4ccccc4)c23)c1 | 48.6 | 4.31 | inactive |  |  |  |  |  |  | 0.13 | -0.88 |  |  |  |  |  |  | 

SMILES | Kb [1] [µM] | pKb [1] | inhibition [2] | Kb [3] [µM] | pKb [3] | Activity [4] | log(activity) [4] | log(activity) [5] | Activity [5] | Activity [6] | log(activity) [6] | Kb [7] [µM] | pKb [7] | Selectivity ratio (Homo sapiens) | Activity [8] | log(activity) [8] | K [9] [min⁻¹] | T1/2 [10] [min]
FC(F)(F)c1cccc(Nc2nc(CCCCN3CCOCC3)nc3sc4c(c23)CCCC4)c1 | 3.31 | 5.48 |  | 0.611 | 6.21 | 0.19 | -0.72 | -1.5 | 0.03 | 0.09 | -1.03 |  | 3.97 | 0.03 | 0.2 | -0.69 |  | 
CCN(CC)c1nc(CC2CCOCC2)nc2sc3c(c12)CCCC3 | 35 | 4.45 | inactive |  |  |  |  |  |  |  |  |  |  |  |  |  |  | 
FC(F)(F)c1cccc(Nc2nc(CN3CCOCC3)nc3sc4c(c23)CCC4)c1 | 59 | 4.23 |  | 11.4 | 4.95 | 0.13 | -0.9 | 0 |  |  |  |  |  |  |  |  |  | 
FC(F)(F)c1cccc(Nc2nc(CN3CCOCC3)nc3sc4c(c23)CCCC4)c1 | 16.6 | 4.78 |  | 3.87 | 5.41 |  | 0 | -0.55 | 0.28 |  |  | 0.3 | 6.54 | 57 | 0.39 | -0.4 | 0.038 | 18.1
FC(F)(F)c1cccc(Nc2nc(CN3CCOCC3)nc3sc4c(c23)CCCCC4)c1 | 37 | 4.43 | inactive |  |  |  |  |  |  |  |  |  |  |  |  |  |  | 
FC(F)(F)c1cccc(Nc2nc(CCCN3CCOCC3)nc3sc4c(c23)CCCC4)c1 | 13 | 4.89 |  | 1.63 | 5.79 | 0.21 | -0.68 | -0.4 | 0.4 |  |  |  |  |  |  |  |  | 
FC(F)(F)c1cccc(Nc2nc(CC3CCOCC3)nc3sc4c(c23)CCCC4)c1 | 100 | 3.99 |  | 0.622 | 6.22 | 0.13 | -0.89 | -0.63 | 0.23 | 0.39 | -0.41 | 52 | 4.28 | 2 | 0.37 | -0.44 |  | 
CN(C)c1nc(CN2CCOCC2)nc2sc(Cc3ccccc3)cc12 | 30 | 4.51 |  | 4.9 | 5.31 | 0.68 | -0.17 | -0.84 | 0.15 |  |  |  |  |  |  |  |  | 
CCN(CC)c1ncnc2sc3c(c12)CCCC3 | 17 | 4.76 |  | 1.92 | 5.72 |  | 0 | -3 |  |  |  |  |  |  |  |  |  | 
Cc1sc2nc(CN3CCOCC3)nc(Nc3cccc(C(F)(F)F)c3)c2c1C |  | 3.59 | inactive |  |  |  |  |  |  |  |  |  |  |  |  |  |  | 
CCN(CC)c1nc(CCCCN2CCOCC2)nc2sccc12 | 3 | 5.51 |  | 1.3 | 5.89 | 0.05 | -1.34 | -0.82 | 0.15 |  |  | 0.9 | 6.06 | 3.5 |  |  |  | 
FC(F)(F)c1cccc(Oc2nc(CN3CCOCC3)nc3sc4c(c23)CCCC4)c1 | 22 | 4.66 | inactive |  |  |  |  |  |  |  |  |  |  |  |  |  |  | 
FC(F)(F)c1cccc(Nc2nc(CN3CCOCC3)nc3sccc23)c1 |  | 3.91 | inactive |  |  |  |  |  |  |  |  |  |  |  |  |  |  | 
FC(F)(F)c1cccc(Nc2nc(CN3CCOCC3)nc3scc(C4CCCCC4)c23)c1 | 38 | 4.42 | inactive |  |  |  |  |  |  |  |  |  |  |  |  |  |  | 
c1ccc(Nc2nc(CN3CCOCC3)nc3sc4c(c23)CCCC4)cc1 | 99 | 4 |  | 7.46 | 5.13 |  | 0 | -0.95 | 0.11 |  |  |  |  |  |  |  |  | 
FC(F)(F)c1cccc(Nc2nc(CCCCN3CCOCC3)nc3sccc23)c1 | 19 | 4.71 |  | 1.4 | 5.85 | 0.13 | -0.88 | -1.21 | 0.06 |  |  |  |  |  |  |  |  | 
